# Data published in ChEMBL document CHEMBL1143088, “Non-acidic pyrazole EP1 receptor antagonists with in vivo analgesic efficacy” (Bioorg Med Chem Lett, 2008).
# pIC50, pKi: −log10 of the molar value.
# Key:
# [1] = target: T1, Prostaglandin E2 receptor EP1 subtype (Homo sapiens, UniProt P34995); assay: Displacement of [3H]PGE2 from human PGE2-EP1 receptor expressed in CHO-K1 cells; assay type: cell-based
# T1 sequence (P34995 whole entry): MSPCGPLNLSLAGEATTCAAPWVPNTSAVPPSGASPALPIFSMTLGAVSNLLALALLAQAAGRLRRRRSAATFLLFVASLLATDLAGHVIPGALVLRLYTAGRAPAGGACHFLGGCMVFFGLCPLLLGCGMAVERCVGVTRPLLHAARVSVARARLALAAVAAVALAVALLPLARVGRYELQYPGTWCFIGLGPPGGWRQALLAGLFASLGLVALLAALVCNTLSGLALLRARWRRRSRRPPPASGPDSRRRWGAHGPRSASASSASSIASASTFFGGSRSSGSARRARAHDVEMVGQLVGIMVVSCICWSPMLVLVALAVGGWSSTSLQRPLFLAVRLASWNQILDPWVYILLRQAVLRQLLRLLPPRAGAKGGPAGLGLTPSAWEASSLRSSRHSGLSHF
# [2] = Distribution coefficient, logD at pH 7.4; assay type: physicochemical; settings: octanol/water
# Outline: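 Distribution coefficient between n-octanol and water buffered to pH 7.4; log10 of ratio of equilibrium concentrations of all species.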
# [3] = Clearance in blood in rat at 10 mL/h/kg, iv; assay type: ADME, organism-based; settings: whole blood
# Outline: (§1)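 Male rats (n = 1 per compound) dosed iv at 10 mL/h/kg over 1 h via femoral vein cannula, target 1 mg free compound/kg, formulated at 0.1 mg/mL in 0.9% saline with 2% DMSO and 10–20% Kleptose (some with a molar equivalent NaOH), filtered before dosing.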
# [4] = Volume of distribution at steady state in rat at 10 mL/h/kg, iv; assay type: ADME, organism-based; settings: in vivo, read-out: Vdss; outline: as §1
# [5] = Half life in rat at 10 mL/h/kg, iv; assay type: ADME, organism-based; settings: in vivo; outline: as §1
# Brain [6] = assay: Drug uptake in FCA-induced hypersensitivity rat brain at 3 mg/kg, po administered with DMSO as vehicle; assay type: ADME, organism-based; parameters: dose 3 mg/kg, route oral; settings: in vivo, read-out: Drug uptake
# Outline: (§2)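 CFA inflammatory pain rats dosed orally at 1, 3, 10 and 30 mg/kg in 2% DMSO and 20% Kleptose water; weight-bearing readout and blood/brain samples taken 1 h post-dose. Blood levels mean of seven rats; brain levels mean of two or three rats; Br:Bl average of three rats.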
# Brain [7] = assay: Drug uptake in FCA-induced hypersensitivity rat brain at 10 mg/kg, po administered with DMSO as vehicle; assay type: ADME, organism-based; parameters: dose 10 mg/kg, route oral; settings: in vivo, read-out: Drug uptake; outline: as §2
# Brain [8] = assay: Drug uptake in FCA-induced hypersensitivity rat brain at 30 mg/kg, po administered with DMSO as vehicle; assay type: ADME, organism-based; parameters: dose 30 mg/kg, route oral; settings: in vivo, read-out: Drug uptake; outline: as §2
# [9] = Ratio of drug level in brain to blood in FCA-induced hypersensitivity rat at 1 mg/kg, po administered with DMSO as vehicle; assay type: ADME, organism-based; parameters: dose 1 mg/kg, route oral; outline: as §2
# [10] = Ratio of drug level in brain to blood in FCA-induced hypersensitivity rat at 3 mg/kg, po administered with DMSO as vehicle; assay type: ADME, organism-based; parameters: dose 3 mg/kg, route oral; outline: as §2
# [11] = Ratio of drug level in brain to blood in FCA-induced hypersensitivity rat at 10 mg/kg, po administered with DMSO as vehicle; assay type: ADME, organism-based; parameters: dose 10 mg/kg, route oral; outline: as §2
# [12] = Ratio of drug level in brain to blood in FCA-induced hypersensitivity rat at 30 mg/kg, po administered with DMSO as vehicle; assay type: ADME, organism-based; parameters: dose 30 mg/kg, route oral; outline: as §2
# [13] = Drug level in Sprague-Dawley rat brain at steady state at […], iv after 18 hrs; assay type: ADME, organism-based; parameters: route intravenous; settings: read-out: Drug uptake
# Outline: (§3)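 Male Sprague–Dawley rat given iv infusion over 18 h at 5 mL/kg/h (0.518 mg/kg/h) in 0.9% saline with 2% DMSO, 20% Kleptose. Serial blood samples every 15 min over last hour to confirm steady state; after 18 h blood taken, rat culled, brain homogenized; blood and brain analysed by LC/MS/MS.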
# [14] = Drug level in Sprague-Dawley rat blood at steady state at […], iv after 18 hrs; assay type: ADME, organism-based; parameters: route intravenous; settings: whole blood, read-out: Drug uptake; outline: as §3
# [15] = Clearance at steady state in Sprague-Dawley rat blood at […], iv after 18 hrs; assay type: ADME, organism-based; parameters: route intravenous; settings: whole blood; outline: as §3
# [16] = target: T1, Prostaglandin E2 receptor EP1 subtype; assay: Antagonist activity at PGE2-EP1 receptor assessed as PGE2-induced response by schild analysis; assay type: functional; settings: read-out: pA2 (converted)
# Rattus norvegicus = assay: Reversal of FCA-induced hypersensitivity in orally dosed rat assessed as reduction in weight bearing administered with DMSO as vehicle; assay type: functional; settings: po
# Outline: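 The CFA inflammatory pain model used rats dosed orally at 1, 3, 10 and 30 mg/kg in 2% DMSO and 20% Kleptose in water. Weight bearing was the efficacy readout at 1 h post-dose. Blood (seven rats) and brain (two to three rats) were sampled at that time. ED50 was given in mg/kg.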
# [17] = Ratio of drug level in brain to blood in Sprague-Dawley rat at […], iv; assay type: ADME, organism-based; parameters: route intravenous; outline: as §3
# [18] = target: T1, Prostaglandin E2 receptor EP1 subtype; assay: Antagonist activity at PGE2-EP1 receptor assessed as PGE2-induced intracellular calcium mobilization; assay type: functional, cell-based
# [19] = target: T2, Prostaglandin E2 receptor EP3 subtype (Homo sapiens, UniProt P43115); assay: Antagonist activity at PGE2-EP3 receptor assessed as PGE2-induced intracellular calcium mobilization; assay type: functional, cell-based
# T2 sequence (P43115 whole entry): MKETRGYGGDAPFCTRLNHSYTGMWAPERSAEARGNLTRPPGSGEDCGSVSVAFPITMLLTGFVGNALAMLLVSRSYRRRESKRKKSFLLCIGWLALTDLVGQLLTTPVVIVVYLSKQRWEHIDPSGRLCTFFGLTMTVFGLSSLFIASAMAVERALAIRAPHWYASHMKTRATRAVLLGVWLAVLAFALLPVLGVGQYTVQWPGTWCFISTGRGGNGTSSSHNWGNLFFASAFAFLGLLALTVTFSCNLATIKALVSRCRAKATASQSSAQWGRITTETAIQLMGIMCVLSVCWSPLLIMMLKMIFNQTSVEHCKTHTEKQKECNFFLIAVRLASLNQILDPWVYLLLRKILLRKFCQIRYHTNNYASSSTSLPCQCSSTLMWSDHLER
# Cytochrome P450 1A2 = target: T3, Cytochrome P450 1A2 (Homo sapiens, UniProt P05177); assay: Inhibition of CYP1A2; assay type: ADME
# T3 sequence (P05177 whole entry): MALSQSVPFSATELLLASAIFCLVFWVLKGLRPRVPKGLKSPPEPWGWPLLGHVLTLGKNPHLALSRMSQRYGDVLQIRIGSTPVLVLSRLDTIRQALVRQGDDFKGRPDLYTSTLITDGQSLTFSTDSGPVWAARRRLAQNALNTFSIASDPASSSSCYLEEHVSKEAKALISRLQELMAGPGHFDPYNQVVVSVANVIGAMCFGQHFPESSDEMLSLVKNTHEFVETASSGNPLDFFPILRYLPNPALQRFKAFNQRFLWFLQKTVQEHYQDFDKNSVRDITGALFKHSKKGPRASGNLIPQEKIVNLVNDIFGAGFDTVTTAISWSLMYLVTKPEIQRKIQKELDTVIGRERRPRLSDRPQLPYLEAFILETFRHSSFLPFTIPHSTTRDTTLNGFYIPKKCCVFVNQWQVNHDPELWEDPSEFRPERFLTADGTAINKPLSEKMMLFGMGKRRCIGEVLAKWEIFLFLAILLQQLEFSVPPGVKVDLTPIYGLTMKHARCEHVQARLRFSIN
# Cytochrome P450 2C19 = Cytochrome P450 2C19 (Homo sapiens, UniProt P33261); assay: Inhibition of CYP2C19; assay type: ADME
# Sequence of Cytochrome P450 2C19 (P33261 whole entry): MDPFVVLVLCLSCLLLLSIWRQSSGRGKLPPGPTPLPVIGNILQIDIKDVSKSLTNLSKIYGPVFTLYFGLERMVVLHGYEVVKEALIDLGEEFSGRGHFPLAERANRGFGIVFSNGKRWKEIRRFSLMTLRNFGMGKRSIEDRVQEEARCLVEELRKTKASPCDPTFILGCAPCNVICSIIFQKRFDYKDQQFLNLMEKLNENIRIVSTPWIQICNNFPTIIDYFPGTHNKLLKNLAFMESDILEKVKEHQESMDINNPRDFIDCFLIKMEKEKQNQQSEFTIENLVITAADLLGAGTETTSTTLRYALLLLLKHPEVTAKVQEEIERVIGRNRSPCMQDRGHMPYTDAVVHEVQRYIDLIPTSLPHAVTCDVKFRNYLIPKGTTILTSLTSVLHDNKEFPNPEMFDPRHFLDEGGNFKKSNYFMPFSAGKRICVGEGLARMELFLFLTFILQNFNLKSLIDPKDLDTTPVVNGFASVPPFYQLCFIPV
# Cytochrome P450 2C9 = Cytochrome P450 2C9 (Homo sapiens, UniProt P11712); assay: Inhibition of CYP2C9; assay type: ADME
# Sequence of Cytochrome P450 2C9 (P11712 whole entry): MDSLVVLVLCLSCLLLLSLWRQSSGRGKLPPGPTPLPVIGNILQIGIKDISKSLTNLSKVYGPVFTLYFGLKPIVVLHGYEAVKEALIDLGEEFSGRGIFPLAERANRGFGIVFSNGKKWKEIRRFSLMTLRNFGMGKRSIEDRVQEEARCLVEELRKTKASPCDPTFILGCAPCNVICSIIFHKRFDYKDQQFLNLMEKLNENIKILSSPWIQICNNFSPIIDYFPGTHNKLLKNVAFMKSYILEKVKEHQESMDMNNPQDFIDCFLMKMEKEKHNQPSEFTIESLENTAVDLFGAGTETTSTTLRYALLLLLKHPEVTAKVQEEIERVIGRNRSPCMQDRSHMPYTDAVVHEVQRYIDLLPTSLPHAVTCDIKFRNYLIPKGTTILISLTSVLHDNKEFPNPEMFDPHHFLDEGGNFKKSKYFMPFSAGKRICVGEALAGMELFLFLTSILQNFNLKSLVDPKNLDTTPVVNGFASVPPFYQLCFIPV
# Cytochrome P450 2D6 = Cytochrome P450 2D6 (Homo sapiens, UniProt P10635); assay: Inhibition of CYP2D6; assay type: ADME
# Sequence of Cytochrome P450 2D6 (P10635 whole entry): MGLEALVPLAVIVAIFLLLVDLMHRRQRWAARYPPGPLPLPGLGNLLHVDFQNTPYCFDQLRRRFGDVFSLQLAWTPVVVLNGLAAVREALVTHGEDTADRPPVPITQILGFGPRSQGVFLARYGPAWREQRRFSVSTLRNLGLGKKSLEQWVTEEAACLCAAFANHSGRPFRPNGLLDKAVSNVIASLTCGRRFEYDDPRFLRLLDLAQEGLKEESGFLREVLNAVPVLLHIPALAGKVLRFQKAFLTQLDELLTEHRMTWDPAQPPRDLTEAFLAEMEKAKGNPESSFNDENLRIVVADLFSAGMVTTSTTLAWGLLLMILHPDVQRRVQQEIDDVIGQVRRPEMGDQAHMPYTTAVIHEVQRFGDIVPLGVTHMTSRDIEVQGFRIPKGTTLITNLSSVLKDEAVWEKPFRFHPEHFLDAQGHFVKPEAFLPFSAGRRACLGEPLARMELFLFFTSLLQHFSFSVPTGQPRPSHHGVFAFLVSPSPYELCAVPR
# Cytochrome P450 3A4 = Cytochrome P450 3A4 (Homo sapiens, UniProt P08684); assay: Inhibition of CYP3A4; assay type: ADME
# Sequence of Cytochrome P450 3A4 (P08684 whole entry): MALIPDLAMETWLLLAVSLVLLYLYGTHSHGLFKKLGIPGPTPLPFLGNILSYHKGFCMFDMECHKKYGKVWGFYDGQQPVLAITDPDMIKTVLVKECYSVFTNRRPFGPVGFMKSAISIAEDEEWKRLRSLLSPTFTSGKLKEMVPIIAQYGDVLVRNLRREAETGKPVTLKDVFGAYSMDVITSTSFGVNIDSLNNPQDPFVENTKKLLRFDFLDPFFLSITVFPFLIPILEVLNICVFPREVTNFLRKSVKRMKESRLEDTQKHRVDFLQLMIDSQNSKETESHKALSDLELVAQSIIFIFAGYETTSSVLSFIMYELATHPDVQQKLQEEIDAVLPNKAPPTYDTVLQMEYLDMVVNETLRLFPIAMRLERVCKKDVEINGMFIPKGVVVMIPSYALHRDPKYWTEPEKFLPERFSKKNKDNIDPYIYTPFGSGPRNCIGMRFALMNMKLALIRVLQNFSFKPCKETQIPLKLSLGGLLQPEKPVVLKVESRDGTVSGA
# Blood [20] = assay: Drug uptake in FCA-induced hypersensitivity rat blood at 1 mg/kg, po administered with DMSO as vehicle; assay type: ADME, organism-based; parameters: dose 1 mg/kg, route oral; settings: in vivo, read-out: Drug uptake; outline: as §2
# Blood [21] = assay: Drug uptake in FCA-induced hypersensitivity rat blood at 3 mg/kg, po administered with DMSO as vehicle; assay type: ADME, organism-based; parameters: dose 3 mg/kg, route oral; settings: in vivo, read-out: Drug uptake; outline: as §2
# Blood [22] = assay: Drug uptake in FCA-induced hypersensitivity rat blood at 10 mg/kg, po administered with DMSO as vehicle; assay type: ADME, organism-based; parameters: dose 10 mg/kg, route oral; settings: in vivo, read-out: Drug uptake; outline: as §2
# Blood [23] = assay: Drug uptake in FCA-induced hypersensitivity rat blood at 30 mg/kg, po administered with DMSO as vehicle; assay type: ADME, organism-based; parameters: dose 30 mg/kg, route oral; settings: in vivo, read-out: Drug uptake; outline: as §2
# Brain [24] = assay: Drug uptake in FCA-induced hypersensitivity rat brain at 1 mg/kg, po administered with DMSO as vehicle; assay type: ADME, organism-based; parameters: dose 1 mg/kg, route oral; settings: in vivo, read-out: Drug uptake; outline: as §2
compound,measurement,setting,value
Cc1cc(NC(=O)Cc2ccccc2)nn1Cc1cc(Cl)ccc1OCc1ccccc1,pIC50,[1],7.90
same,logD,[2],> 3.7
same,clearance,[3],3.54 L/h/kg
same,Vd,[4],7.5 L/kg
same,half-life,[5],2.9 h
Cc1cc(C(=O)NCc2ccccc2)nn1Cc1cc(Cl)ccc1OCc1ccccc1,pIC50,[1],7.40
same,logD,[2],> 3.7
same,clearance,[3],4.5 L/h/kg
same,Vd,[4],9.3 L/kg
same,half-life,[5],4.6 h
Cc1cc(C(=O)Nc2ccccn2)nn1Cc1cc(Cl)ccc1OCc1ccccc1,pIC50,[1],6.90
same,logD,[2],> 3.7
Cc1cc(C(=O)NC(C)C)nn1Cc1cc(Cl)ccc1OCc1ccccc1,pIC50,[1],6.90
same,logD,[2],> 3.7
CNC(=O)c1cc(C)n(Cc2cc(Cl)ccc2OCc2ccccc2)n1,pIC50,[1],7.00
same,logD,[2],> 3.7
Cc1cc(NC(=O)OC(C)(C)C)nn1Cc1cc(Cl)ccc1OCc1ccccc1,concentration,Brain [6],0.473 µM
same,concentration,Brain [7],0.781 µM
same,concentration,Brain [8],0.836 µM
same,Kp,[9],2.66
same,Kp,[10],2.66
same,Kp,[11],2.26
same,Kp,[12],2.73
same,concentration at 18 h,[13],1.4 µM
same,concentration at 18 h,[14],0.408 µM
same,clearance,[15],3.24 L/h/kg
same,pIC50,[1],7.60
same,logD,[2],> 3.7
same,clearance,[3],2.52 L/h/kg
same,Vd,[4],8.6 L/kg
same,half-life,[5],3 h
same,Kb,[16],0.0501 µM
same,ED50,Rattus norvegicus,5.36 mg/kg
same,Kp,[17],3.44
same,pKi,[18],7.80
same,pKi,[19],< 5.00
same,pIC50,Cytochrome P450 1A2,< 4.00
same,pIC50,Cytochrome P450 2C19,< 4.00
same,pIC50,Cytochrome P450 2C9,4.80
same,pIC50,Cytochrome P450 2D6,< 4.00
same,pIC50,Cytochrome P450 3A4,< 4.00
same,concentration,Blood [20],0.057 µM
same,concentration,Blood [21],0.21 µM
same,concentration,Blood [22],0.302 µM
same,concentration,Blood [23],0.299 µM
same,concentration,Brain [24],0.106 µM
Cc1cc(NC(=O)C2CCCCC2)nn1Cc1cc(Cl)ccc1OCC(C)C,pIC50,[1],7.50
same,logD,[2],> 3.7
same,clearance,[3],4.08 L/h/kg
same,Vd,[4],3.5 L/kg
same,half-life,[5],1.7 h
Cc1cc(NC(=O)C2CCOCC2)nn1Cc1cc(Cl)ccc1OCc1ccccc1,pIC50,[1],7.20
same,logD,[2],> 3.7
same,clearance,[3],3.3 L/h/kg
same,Vd,[4],3.3 L/kg
same,half-life,[5],1 h
Cc1cc(C(=O)Nc2ccccc2)nn1Cc1cc(Cl)ccc1OCc1ccccc1,pIC50,[1],7.40
same,logD,[2],> 3.7
Cc1cc(C(=O)Nc2c(F)cccc2F)nn1Cc1cc(Cl)ccc1OCc1ccccc1,pIC50,[1],8.00
same,logD,[2],3.7
Cc1cc(NC(=O)O[C@H]2CCOC2)nn1Cc1cc(Cl)ccc1OCc1ccccc1,pIC50,[1],7.10
same,logD,[2],2.7
same,clearance,[3],5.16 L/h/kg
same,Vd,[4],3.7 L/kg
same,half-life,[5],0.8 h
Cc1cc(C(N)=O)nn1Cc1cc(Cl)ccc1OCc1ccccc1,pIC50,[1],6.90
same,logD,[2],3.7
